Source: ChEMBL document CHEMBL4024800, “α-Amino-β-carboxymuconate-ε-semialdehyde Decarboxylase (ACMSD) Inhibitors as Novel Modulators of De Novo Nicotinamide Adenine Dinucleotide (NAD+) Biosynthesis” (J Med Chem, 2018)

How the values were obtained:
[1] = AUClast in mouse blood at 5 mg/kg, po measured up to 8 hrs post dose; format: ADME, organism-based; design: time < 8 hr, dose 5 mg/kg, route oral
In short: (§1)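 Mice dosed orally at 5 mg/kg in 0.5% (w/v) HPMC in water with 5% (v/v) DMSO; blood, liver and kidney concentrations followed to 8 h. AUC0–8h given in h·ng/mL; parameters reported as means.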

[2] = AUClast in mouse liver at 5 mg/kg, po measured up to 8 hrs post dose; format: ADME, organism-based; design: dose 5 mg/kg, time < 8 hr, route oral; in short: as §1
HepG2 = test: Cytotoxicity against human HepG2 cells assessed as reduction in cell viability after 4 hrs by celltiter-glo assay; format: cell-based; settings: hepg2, 4 h
In short: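 HepG2 or AML12 cells, 5 × 10^3 per well, exposed to compound for 4 h at 37 °C. Viability read as ATP by CellTiter-Glo luminescence; tamoxifen control.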

For `N#Cc1c(-c2cccs2)nc(SCc2cccc(CC(=O)O)c2)[nH]c1=O`, the AUC(0-t) at 8 h [1] was 12700 ng·h/mL, the AUC(0-t) at 8 h [2] was 19200 ng·h/mL and the Activity (HepG2) was “Non-Toxic”.
